Measurements as given in ChEMBL document CHEMBL3352313 (J Med Chem, 2014).

Assays:
[1] = biological target: T1, Muscarinic acetylcholine receptor M5 (Homo sapiens, UniProt P08912); test: Positive allosteric modulator activity at human muscarinic acetylcholine receptor subtype 5 expressed in CHO cells by calcium mobilization assay; assay type: functional, cell-based
T1 sequence (P08912 whole entry): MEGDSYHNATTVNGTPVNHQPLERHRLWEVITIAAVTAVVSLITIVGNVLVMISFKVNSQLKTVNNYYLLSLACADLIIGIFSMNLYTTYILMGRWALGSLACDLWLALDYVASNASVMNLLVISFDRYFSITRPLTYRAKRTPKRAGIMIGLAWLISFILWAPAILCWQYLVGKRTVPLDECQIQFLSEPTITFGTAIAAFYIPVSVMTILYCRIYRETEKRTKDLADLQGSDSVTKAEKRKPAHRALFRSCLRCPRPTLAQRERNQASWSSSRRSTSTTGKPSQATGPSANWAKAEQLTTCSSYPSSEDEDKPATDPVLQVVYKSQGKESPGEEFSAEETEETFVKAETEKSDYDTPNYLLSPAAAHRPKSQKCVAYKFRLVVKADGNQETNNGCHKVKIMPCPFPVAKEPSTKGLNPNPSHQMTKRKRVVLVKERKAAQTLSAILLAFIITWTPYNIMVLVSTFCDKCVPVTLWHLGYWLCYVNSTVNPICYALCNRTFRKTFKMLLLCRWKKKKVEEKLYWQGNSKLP

[2] = biological target: T2, Muscarinic acetylcholine receptor M5 (Homo sapiens) (UniProt P08912); test: Positive allosteric modulator activity at human muscarinic acetylcholine receptor subtype 5 expressed in CHO cells by calcium mobilization assay relative to acetylcholine; assay type: functional, cell-based
T2 sequence (whole entry): T1 sequence (P08912 whole entry)

[3] = Intrinsic clearance in rat liver microsomes; assay type: ADME; settings: read-out: CLH
Method in brief: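 Microsomal intrinsic clearance, used in the well-stirred model of organ clearance, not corrected for plasma fraction unbound, to predict hepatic clearance.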

[4] = biological target: T2, Muscarinic acetylcholine receptor M5 (Homo sapiens); test: Positive allosteric modulator activity at human muscarinic acetylcholine receptor subtype 5 expressed in CHO cells assessed as fold shift in acetylcholine-induced response at 10 uM by calcium mobilization assay; assay type: functional, cell-based
Method in brief: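 In hM5 CHO cells by calcium mobilization, PAM at a fixed 10 μM or vehicle is added before an ACh concentration-response curve. Fold shift is the ratio of ACh potency without PAM to potency with PAM.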

[5] = biological target: T2, Muscarinic acetylcholine receptor M5 (Homo sapiens); test: Displacement of [3H]NMS from human muscarinic acetylcholine receptor subtype 5 expressed in CHO cell membranes assessed as radioligand binding level by scintillation counting method

Structure (SMILES)	EC50 ([1]; read-out: EC50)	%max [2]	other results
CCN(Cc1ccccc1)C(=O)C1CCN(S(=O)(=O)c2ccc(OC)cc2)CC1	3300 nM	84%	
CCN(Cc1ccccc1)C(=O)C1CCN(S(=O)(=O)c2ccc3nsnc3c2)CC1	3000 nM	81%	
CCN(Cc1ccc(C(F)(F)F)cc1)C(=O)C1CCN(S(=O)(=O)c2ccc3cn[nH]c3c2)CC1			EC50 ([1]; cho): Not Active
CCN(Cc1ccccc1C)C(=O)C1CCN(S(=O)(=O)c2ccc3cn[nH]c3c2)CC1	870 nM	103%	
CCCN(Cc1ccccc1C(F)(F)F)C(=O)C1CCN(S(=O)(=O)c2ccc3[nH]ncc3c2)CC1	160 nM	94%	
CCN(Cc1ccc(F)cc1)C(=O)C1CCN(S(=O)(=O)c2ccc3cn[nH]c3c2)CC1	> 10000 nM	55%	
O=C(C1CCN(S(=O)(=O)c2ccc3[nH]ncc3c2)CC1)N(Cc1ccccc1C(F)(F)F)CC1CCC1	130 nM	103%	CLint scaled [3]: > 500 mL/min/kg
CCN(Cc1ccccc1)C(=O)C1CCN(S(=O)(=O)c2ccc(C(F)(F)F)nc2)CC1	> 10000 nM		
CCN(C(=O)C1CCN(S(=O)(=O)c2ccc3cn[nH]c3c2)CC1)[C@H](C)c1ccccc1	760 nM	87%	
CCN(Cc1ccccc1OC)C(=O)C1CCN(S(=O)(=O)c2ccc3cn[nH]c3c2)CC1	750 nM	92%	
CCN(Cc1cccc(C(F)(F)F)c1)C(=O)C1CCN(S(=O)(=O)c2ccc3cn[nH]c3c2)CC1	5600 nM	59%	
CCN(Cc1ccccc1)C(=O)C1CCN(S(=O)(=O)c2ccc3c(c2)OCCO3)CC1			fold change (FC) [4]: 2.3
CCN(Cc1ccccc1Cl)C(=O)C1CCN(S(=O)(=O)c2ccc3cn[nH]c3c2)CC1	640 nM	93%	
O=C(C1CCN(S(=O)(=O)c2ccc3[nH]ncc3c2)CC1)N(Cc1ccccc1C(F)(F)F)CC1CC1	120 nM	102%	CLint scaled [3]: > 500 mL/min/kg
CCN(Cc1ccccc1)C(=O)C1CCN(S(=O)(=O)c2ccccc2)CC1	6200 nM	69%	
CCN(Cc1ccccc1Cl)C(=O)C1CCN(S(=O)(=O)c2ccc3[nH]ncc3c2)CC1	350 nM	78%	
O=C(C1CCN(S(=O)(=O)c2ccc3[nH]ncc3c2)CC1)N(Cc1ccccc1C(F)(F)F)C1CC1			EC50 ([1]; cho): Not Active
CCN(Cc1ccccc1)C(=O)C1CCN(S(=O)(=O)c2c(C)noc2C)CC1	> 10000 nM		
CCN(C(=O)C1CCN(S(=O)(=O)c2ccc3c(c2)CCC3)CC1)[C@H](C)c1ccccc1	730 nM	97%	
CCN(C(=O)C1CCN(S(=O)(=O)c2ccc(OC)cc2)CC1)[C@H](C)c1ccccc1	970 nM	90%	fold change (FC) [4]: 7
CCN(Cc1ccccc1)C(=O)C1CCN(S(=O)(=O)c2cccc3nsnc23)CC1	> 10000 nM		
CCN(C(=O)C1CCN(S(=O)(=O)c2ccc(OC)cc2)CC1)[C@@H](C)c1ccccc1			EC50 ([1]; cho): Not Active
CCN(Cc1ccccc1)C(=O)C1CCN(S(=O)(=O)c2cccnc2)CC1	> 10000 nM		
CCN(Cc1cccc(C)c1)C(=O)C1CCN(S(=O)(=O)c2ccc3cn[nH]c3c2)CC1	870 nM	78%	
CCN(Cc1ccccc1)C(=O)C1CCN(S(=O)(=O)c2ccc(C)s2)CC1	> 10000 nM	64%	
CCC(C)N(Cc1ccccc1C(F)(F)F)C(=O)C1CCN(S(=O)(=O)c2ccc3[nH]ncc3c2)CC1 (stereo unspecified)	150 nM	100%	
CCN(C(=O)C1CCN(S(=O)(=O)c2ccc3occc3c2)CC1)[C@H](C)c1ccccc1	930 nM	80%	

Structure (SMILES)	EC50 ([1]; read-out: EC50)	%max [2]	other results
CCN(Cc1cccc(F)c1)C(=O)C1CCN(S(=O)(=O)c2ccc3cn[nH]c3c2)CC1	1500 nM	89%	
CCN(Cc1ccccc1)C(=O)C1CCN(S(=O)(=O)c2ccc3[nH]ncc3c2)CC1	1600 nM	86%	fold change (FC) [4]: 5.4
C=CCN(Cc1ccccc1C(F)(F)F)C(=O)C1CCN(S(=O)(=O)c2ccc3[nH]ncc3c2)CC1	1800 nM	79%	
CCN(Cc1ccccc1)C(=O)C1CCN(S(=O)(=O)c2ccccn2)CC1	> 10000 nM		
O=C(C1CCN(S(=O)(=O)c2ccc3[nH]ncc3c2)CC1)N(CCF)Cc1ccccc1C(F)(F)F	1300 nM	95%	
CCN(Cc1ccccc1)C(=O)C1CCN(S(=O)(=O)c2ccccc2OC)CC1	> 10000 nM		
CN1[C@@H]2CC[C@H]1C[C@@H](OC(=O)C(CO)c1ccccc1)C2 (stereo partly specified)			%max [5]: 1.8%
CCN(Cc1cccc(Cl)c1)C(=O)C1CCN(S(=O)(=O)c2ccc3cn[nH]c3c2)CC1	1600 nM	77%	
CC(C)N(Cc1ccccc1C(F)(F)F)C(=O)C1CCN(S(=O)(=O)c2ccc3[nH]ncc3c2)CC1	> 10000 nM	54%	
CCN(Cc1ccccc1)C(=O)C1CCN(S(=O)(=O)c2ccc3occc3c2)CC1	2400 nM	80%	
CCN(Cc1ccccc1)C(=O)C1CCN(S(=O)(=O)c2cccc3c2OCCO3)CC1	> 10000 nM	53%	
O=C(C1CCN(S(=O)(=O)c2ccc3[nH]ncc3c2)CC1)N(CCO)Cc1ccccc1C(F)(F)F	> 10000 nM	60%	
CCN(Cc1ccccc1)C(=O)C1CCN(S(=O)(=O)c2ccncc2)CC1	> 10000 nM		
CCN(Cc1ccccc1F)C(=O)C1CCN(S(=O)(=O)c2ccc3cn[nH]c3c2)CC1	2100 nM	84%	
CCN(Cc1ccccc1)C(=O)C1CCN(S(=O)(=O)c2ccc3c(c2)OCO3)CC1	7400 nM	93%	
CCN(Cc1ccccc1)C(=O)C1CCN(S(=O)(=O)c2ccc(OC)c(OC)c2)CC1	> 10000 nM	57%	
CCN(Cc1ccccc1)C(=O)C1CCN(S(=O)(=O)c2ccc3cn[nH]c3c2)CC1	1700 nM	86%	fold change (FC) [4]: 4.8
CCN(Cc1ccccc1C(F)(F)F)C(=O)C1CCN(S(=O)(=O)c2ccc3cn[nH]c3c2)CC1	480 nM	92%	fold change (FC) [4]: 7
O=C(C1CCN(S(=O)(=O)c2ccc3[nH]ncc3c2)CC1)N(Cc1ccccc1C(F)(F)F)C1CCC1	1800 nM	84%	
CCN(Cc1ccccc1)C(=O)C1CCN(S(=O)(=O)c2ccc3cccnc3c2)CC1	> 10000 nM	66%	
CCN(Cc1cccc(OC)c1)C(=O)C1CCN(S(=O)(=O)c2ccc3cn[nH]c3c2)CC1	2600 nM	85%	
CCN(C(=O)C1CCN(S(=O)(=O)c2ccc3c(c2)CCO3)CC1)[C@H](C)c1ccccc1	1110 nM	88%	
CC(C)(C)CN(Cc1ccccc1C(F)(F)F)C(=O)C1CCN(S(=O)(=O)c2ccc3[nH]ncc3c2)CC1	120 nM	104%	CLint scaled [3]: > 500 mL/min/kg
CCN(Cc1ccccc1)C(=O)C1CCN(S(=O)(=O)c2cccc(OC)c2)CC1	3100 nM	77%	
CCN(C(=O)C1CCN(S(=O)(=O)c2ccc3[nH]ncc3c2)CC1)[C@H](C)c1ccccc1	740 nM	86%	fold change (FC) [4]: 12
CCN(Cc1ccccc1)C(=O)C1CCN(S(=O)(=O)c2c[nH]cn2)CC1	> 10000 nM		
